Test [1] concerns the target T1, Protein cereblon/Dual specificity tyrosine-phosphorylation-regulated kinase 2 (Homo sapiens, UniProt Q92630+Q96SW2). Kind of test: PROTAC activity at CRBN/DYRK2 in human HeLa cells assessed as induction of DYRK2 degradation at 5 to 10 uM incubated for 24 hrs by Western blot analysis. In kind it is cell-based. The conditions noted are these: dose 5-10 µM. A digest of the protocol: (§1)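 HeLa cells treated 24 h (one series at 10 and 20 μM, another at 5 and 10 μM); DYRK2 immunoblotted with GAPDH loading reference; band quantitation as mean ± SEM of three independent replicates, one-way ANOVA.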

Test [2] has as its system MDA-MB-231. The test is described as follows: Antiproliferative activity against human MDA-MB-231 cells assessed as inhibition of cell proliferation by CCK-8 assay. In kind it is functional, cell-based.
For test [3], the target named is T2, Dual specificity tyrosine-phosphorylation-regulated kinase 2 (Homo sapiens, UniProt Q92630).
T2 sequence (Q92630 whole entry): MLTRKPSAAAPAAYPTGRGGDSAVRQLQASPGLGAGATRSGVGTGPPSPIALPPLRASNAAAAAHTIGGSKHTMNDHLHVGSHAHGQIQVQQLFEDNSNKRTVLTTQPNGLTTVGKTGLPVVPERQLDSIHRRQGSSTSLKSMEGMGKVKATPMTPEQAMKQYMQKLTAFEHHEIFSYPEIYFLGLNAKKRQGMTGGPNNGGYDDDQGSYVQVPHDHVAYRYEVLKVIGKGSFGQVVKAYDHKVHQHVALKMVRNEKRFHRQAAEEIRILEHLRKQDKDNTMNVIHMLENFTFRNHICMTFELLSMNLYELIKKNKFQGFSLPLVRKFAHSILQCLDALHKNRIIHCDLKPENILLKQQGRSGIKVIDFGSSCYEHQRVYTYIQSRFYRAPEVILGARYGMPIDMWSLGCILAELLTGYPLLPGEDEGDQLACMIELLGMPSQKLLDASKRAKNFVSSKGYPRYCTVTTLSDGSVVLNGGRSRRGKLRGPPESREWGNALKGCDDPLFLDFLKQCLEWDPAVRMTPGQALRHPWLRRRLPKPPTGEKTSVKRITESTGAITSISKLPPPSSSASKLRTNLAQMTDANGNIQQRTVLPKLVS
The test is described as follows: Binding affinity to DYRK2 (unknown origin) assessed as dissociation constant by SPR analysis.

The target in test [4] is T2, Dual specificity tyrosine-phosphorylation-regulated kinase 2. Kind of test: Inhibition of human recombinant DYRK2 using KKISGRLSPIMTEQ as substrate incubated for 60 mins in the presence of ATP by ADP-Glo kinase assay.
The target of test [5] is T1, Protein cereblon/Dual specificity tyrosine-phosphorylation-regulated kinase 2. Kind of test: PROTAC activity at CRBN/DYRK2 in human HeLa cells assessed as decrease in DYRK2 level at 5 uM by Western blot analysis. It is filed as cell-based. To be noted: time 3-24 hrs, TDE = time-dependent effect. In short, it runs like this: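 HeLa cells held at 5 μM over a time course (3 to 24 h); DYRK2 immunoblot normalised to GAPDH, quantified from three independent replicates, one-way ANOVA.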

For test [6] the target is unchanged. The test is described as follows: PROTAC activity at CRBN/DYRK2 in human MDA-MB-231 cells assessed as decrease in c-Myc phosphorylation at Ser62 residue at 5 to 20 uM incubated for 12 hrs by Western blot analysis. In kind it is cell-based. The conditions noted are these: dose 5-20 µM. A digest of the protocol: (§2)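 MM231 cells exposed 12 h across 1.25 to 20 μM; phospho-p53 (Ser46) and phospho-c-Myc (Ser62) immunoblotted, GAPDH loading reference; mean ± SEM of three independent replicates, one-way ANOVA.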

The target is the same in test [7]. Kind of test: PROTAC activity at CRBN/DYRK2 in human MDA-MB-231 cells assessed as reduction in DYRK2 degradation level at 10 uM preincubated with MG132 for 2 hrs followed by compound addition and further incubated for 12 hrs by Western blot analysis. In kind it is cell-based. A digest of the protocol: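 MM231 cells pretreated 2 h with 10 μM MG132 (UPS inhibitor) before compound for 12 h; DYRK2 Western blot with GAPDH reference, three independent replicates, one-way ANOVA.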

The target is the same in test [8]. Kind of test: PROTAC activity at CRBN/DYRK2 in human MDA-MB-231 cells assessed as increase in ubiquitination of DYRK2 at 10 uM incubated for 12 hrs by coimmunoprecipitation analysis. It is filed as cell-based. In short, it runs like this:
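MM231 cells pretreated with 10 μM MG132 for 2 h, then compound for 12 h; DYRK2 and ubiquitin examined by co-immunoprecipitation.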

Test [9] shares this target. The test is described as follows: PROTAC activity at CRBN/DYRK2 in human MDA-MB-231 cells assessed as induction of DYRK2 degradation incubated for 24 hrs by Western blot analysis. In kind it is cell-based. A digest of the protocol: (§3)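 MM231 cells given graded concentrations for 24 h; DYRK2 Western blot with GAPDH loading reference, three independent replicates (mean ± SEM); DC50 taken from concentration–degradation data.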

For test [10] the target is unchanged. Kind of test: PROTAC activity at CRBN/DYRK2 in human MDA-MB-231 cells assessed as decrease in p53 phosphorylation at Ser46 residue at 5 to 20 uM incubated for 12 hrs by Western blot analysis. It is filed as cell-based. The conditions noted are these: dose 5-20 µM. A digest of the protocol: as §2
Test [11] shares this target. Kind of test: PROTAC activity at CRBN/DYRK2 in human HeLa cells assessed as induction of DYRK2 degradation at 2.5 to 40 uM incubated for 24 hrs by Western blot analysis. It is filed as cell-based. The conditions noted are these: dose 2.5-40 µM. A digest of the protocol: (§4)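 HeLa cells exposed to graded concentrations for 24 h; DYRK2 Western blot normalised to GAPDH, three independent replicates (mean ± SEM); DC50 derived from concentration series.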

Test [12] shares this target. The test is described as follows: PROTAC activity at CRBN/DYRK2 in human MDA-MB-231 cells assessed as decrease in DYRK2 level at 2.5 to 10 uM incubated for 12 hrs by flow cytometry analysis. In kind it is cell-based. To be noted: dose 5-10 µM, in the assay text read “5 to 10 uM” for “2.5 to 10 uM”. In short, it runs like this:
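MM231 cells treated 12 h; DYRK2 immunostaining quantified by flow cytometry as FITC-A channel fluorescence intensity.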

For test [13] the target is unchanged. The test is described as follows: PROTAC activity at CRBN/DYRK2 in human HeLa cells assessed as induction of DYRK2 degradation incubated for 24 hrs by Western blot analysis. In kind it is cell-based. A digest of the protocol:
as §4

For test [14] the target is unchanged. Kind of test: PROTAC activity at CRBN/DYRK2 in human MDA-MB-231 cells assessed as induction of DYRK2 degradation at 2.5 to 40 uM incubated for 24 hrs by Western blot analysis. In kind it is cell-based. To be noted: dose 2.5-40 µM. A digest of the protocol: as §3
Test [15] shares this target. The test is described as follows: PROTAC activity at CRBN/DYRK2 in human MDA-MB-231 cells assessed as reduction of DYRK2 protein level at 5 uM incubated for 12 hrs in presence of 3,5-bis(2-bromobenzylidene)piperidin-4-one by Western blot analysis. In kind it is cell-based.
Test [16] has the same target. The test is described as follows: PROTAC activity at CRBN/DYRK2 in human HeLa cells assessed as decrease in DYRK2 level by measuring reduction in fluorescence intensity at 5 to 10 uM incubated for 12 hrs by immunofluorescence based confocal laser scanning microscopy. In kind it is cell-based. To be noted: dose 5-10 µM. A digest of the protocol:
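HeLa cells treated 5 and 10 μM for 12 h; DYRK2 immunostained, Cy3 fluorescence intensity read by confocal laser scanning microscopy and quantified.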

For test [17] the target is unchanged. Kind of test: PROTAC activity at CRBN/DYRK2 in human HeLa cells assessed as reduction in DYRK2 protein level at 5 to 10 uM incubated for 12 hrs by Western blot analysis. It is filed as cell-based. The conditions noted are these: dose 5-10 µM.
The target is the same in test [18]. The test is described as follows: PROTAC activity at CRBN/DYRK2 in human HeLa cells assessed as induction of DYRK2 degradation at 10 to 20 uM incubated for 24 hrs by Western blot analysis. It is filed as cell-based. The conditions noted are these: dose 10-20 µM. In short, it runs like this:
as §1

pIC50, pKd: −log10 of the molar value. Calls of active or inactive are those of the source. The rule behind the calls is not given here. A value given as a limit tells only on which side of the number the result lay.

For `O=C(CN1C/C(=C\c2ccccc2Cl)C(=O)/C(=C/c2ccccc2Cl)C1)NCCOCCOCCOCCNc1cccc2c1C(=O)N(C1CCC(=O)NC1=O)C2=O` (centres undefined), the outcome in test [1] was Active.
Turning to `COc1cc(/C=C/C(=O)CC(=O)/C=C/c2ccc(O)c(OC)c2)ccc1O` [CURCUMIN], the pIC50 was less than 4.70 in test [2] and 8.00 in [4]. Also, the pKd in test [3] was 4.84.
For the compound `O=C(CN1C/C(=C\c2ccccc2Cl)C(=O)/C(=C/c2ccccc2Cl)C1)NCCOCCOCCNc1cccc2c1C(=O)N(C1CCC(=O)NC1=O)C2=O` (centres undefined), the outcome in test [1] was Active.
As to `O=C(CN1C/C(=C\c2ccccc2Br)C(=O)/C(=C/c2ccccc2Br)C1)NCCOCCOCCNc1cccc2c1C(=O)N(C1CCC(=O)NC1=O)C2=O` (centres undefined), the outcome in test [1] was Active.
As to `O=C1/C(=C/c2ccccc2Br)CNC/C1=C\c1ccccc1Br`, the values for the pIC50 in test [2] and in test [4] were 5.38 and 7.62, respectively. The negative logarithm of the Kd (pKd) in [3] is 5.10.
For `O=C(CN1C/C(=C\c2ccccc2Br)C(=O)/C(=C/c2ccccc2Br)C1)NCCOCCOCCOCCNc1cccc2c1C(=O)N(C1CCC(=O)NC1=O)C2=O` (centres undefined), the negative logarithm of the IC50 (pIC50) in [2] is 5.04. For the same compound, in test [5], the Activity result is “Tde”. Besides, the outcome in [6], in test [8], in test [10], in [11], in test [12] and in test [1] was Active. Besides, the result in [14] and in test [16] was Active. The outcome in test [7] and in test [15] was inactive. Besides, the DC50 amounted to 1.61 µM in [9] and 3.26 µM in [13]. In test [3], the negative logarithm of the Kd (pKd) is 4.53.
For the compound `O=C(CN1C/C(=C\c2ccccc2F)C(=O)/C(=C/c2ccccc2F)C1)NCCOCCOCCOCCNc1cccc2c1C(=O)N(C1CCC(=O)NC1=O)C2=O` (centres undefined), the result in test [1] was Active.
For `O=C(CN1C/C(=C\c2ccccc2F)C(=O)/C(=C/c2ccccc2F)C1)NCCOCCOCCNc1cccc2c1C(=O)N(C1CCC(=O)NC1=O)C2=O` (centres undefined), in [1], the result was Active.
For the compound `CN1C(=O)CCC(N2C(=O)c3cccc(NCCOCCOCCOCCNC(=O)CN4C/C(=C\c5ccccc5Br)C(=O)/C(=C/c5ccccc5Br)C4)c3C2=O)C1=O` (centres undefined), the result in test [17] was inactive.
As for `COc1cc(/C=C/C(=O)CC(=O)/C=C/c2ccc(OC(=O)CCOCCOCCNC(=O)COc3cccc4c3C(=O)N(C3CCC(=O)NC3=O)C4=O)c(OC)c2)ccc1O` (centres undefined), the outcome in test [18] was Active.
Still for that read-out and setting: under `COc1cc(/C=C/C(=O)CC(=O)/C=C/c2ccc(OC(=O)CCOCCOCCOCCNC(=O)COc3cccc4c3C(=O)N(C3CCC(=O)NC3=O)C4=O)c(OC)c2)ccc1O` (centres undefined) stands “Active”.
